ChEMBL document CHEMBL1145026, “Synthesis and antibacterial activity of 6-O-arylbutynyl ketolides with improved activity against some key erythromycin-resistant pathogens” (2003)
Values after ≈ are worked out from the molar mass of the structure shown.

Experiments:
Type in all cases: functional
Streptococcus pneumoniae [1] = assay: In Vitro antibacterial activity against Streptococcus pneumoniae 5649 (mefE strain)
Outline: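 Efflux-resistant strain carrying mefE. MIC determined by the agar dilution method recommended by NCCLS.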

Streptococcus pyogenes [2] = assay: In Vitro antibacterial ativity against Streptococcus pyogenes 930 (ermB strain)
Outline: (§1)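 Strains with MLSB resistance encoded by ermB. MICs obtained by agar dilution as recommended by NCCLS.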

Staphylococcus aureus [3] = assay: In Vitro antibacterial activity against Staphylococcus aureus 1775 (ermA-c strain)
Outline: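 Methicillin-resistant (MRSA) strain. Minimum inhibitory concentration read by agar dilution, following NCCLS recommendations.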

Streptococcus pyogenes [4] = assay: In Vitro antibacterial ativity against Streptococcus pyogenes EES61 (Ery-S strain)
Outline: (§2)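 Agar dilution method per NCCLS recommendations, with activity reported as minimum inhibitory concentration.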

Staphylococcus aureus [5] = assay: In Vitro antibacterial activity against Staphylococcus aureus A5177 (ermA-i strain)
Outline: (§3)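 MIC by agar dilution following NCCLS recommendations, against S. aureus.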

Streptococcus pneumoniae [6] = assay: In Vitro antibacterial activity against Streptococcus pneumoniae ATCC 6303 (Ery-S strain); outline: as §2
Streptococcus pneumoniae [7] = assay: In Vitro antibacterial activity against Streptococcus pneumoniae 5979 (ermB strain); outline: as §1
Haemophilus influenzae = assay: In Vitro antibacterial activity against H. flu DILL (Amp-R strain)
Outline: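 MIC by agar dilution following NCCLS recommendations. Test organism is H. influenzae DILL, an ampicillin-resistant strain carrying a β-lactamase-positive determinant.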

Staphylococcus aureus [8] = assay: In Vitro antibacterial activity against Staphylococcus aureus ATCC 6538P (Ery-S […] strain); outline: as §3
Streptococcus pyogenes [9] = assay: In Vitro antibacterial ativity against Streptococcus pyogenes PIU2548 (mefA strain)
Outline: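 Tested on a mefA-encoded efflux-resistant strain. The endpoint is the MIC by NCCLS-recommended agar dilution.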

Row | Structure (SMILES) | MIC (Streptococcus pneumoniae [1]) | MIC (Streptococcus pyogenes [2]) | MIC (Staphylococcus aureus [3]) | MIC (Streptococcus pyogenes [4]) | MIC (Staphylococcus aureus [5]) | MIC (Streptococcus pneumoniae [6]) | MIC (Streptococcus pneumoniae [7]) | MIC (Haemophilus influenzae) | MIC (Staphylococcus aureus [8]) | MIC (Streptococcus pyogenes [9])
1 | CC[C@H]1OC(=O)[C@H](C)C(=O)[C@H](C)[C@@H](O[C@@H]2O[C@H](C)C[C@H](N(C)C)[C@H]2O)[C@@](C)(OCC#CCc2ccc(-c3csnn3)cc2)C[C@@H](C)C(=O)[C@H](C)[C@H]2NC(=O)O[C@@]21C | 0.25 µg/mL (≈ 0.308 µM) | 4 µg/mL (≈ 4.93 µM) | > 100 µg/mL | 0.03 µg/mL (≈ 0.037 µM) | 0.1 µg/mL (≈ 0.123 µM) | < 4 ng/mL | 8 µg/mL (≈ 9.86 µM) | 2 µg/mL (≈ 2.47 µM) | 0.05 µg/mL (≈ 0.0617 µM) | 0.125 µg/mL (≈ 0.154 µM)
2 | CC[C@H]1OC(=O)[C@H](C)C(=O)[C@H](C)[C@@H](O[C@@H]2O[C@H](C)C[C@H](N(C)C)[C@H]2O)[C@@](C)(OCC#CCc2ccc(-c3cnccn3)cc2)C[C@@H](C)C(=O)[C@H](C)[C@H]2NC(=O)O[C@@]21C | – | 4 µg/mL (≈ 4.97 µM) | > 100 µg/mL | < 0.004 µg/mL | 0.02 µg/mL (≈ 0.0248 µM) | < 4 ng/mL | 0.03 µg/mL (≈ 0.0373 µM) | 4 µg/mL (≈ 4.97 µM) | 0.02 µg/mL (≈ 0.0248 µM) | 0.015 µg/mL (≈ 0.0186 µM)
3 | CC[C@H]1OC(=O)[C@H](C)C(=O)[C@H](C)[C@@H](O[C@@H]2O[C@H](C)C[C@H](N(C)C)[C@H]2O)[C@@](C)(OCC#CCc2cnc3ccccc3c2)C[C@@H](C)C(=O)[C@H](C)[C@H]2NC(=O)O[C@@]21C | 0.25 µg/mL (≈ 0.321 µM) | 16 µg/mL (≈ 20.6 µM) | > 100 µg/mL | 0.015 µg/mL (≈ 0.0193 µM) | 0.1 µg/mL (≈ 0.129 µM) | < 4 ng/mL | 2 µg/mL (≈ 2.57 µM) | 2 µg/mL (≈ 2.57 µM) | 0.1 µg/mL (≈ 0.129 µM) | 0.25 µg/mL (≈ 0.321 µM)
4 | CC[C@H]1OC(=O)[C@H](C)C(=O)[C@H](C)[C@@H](O[C@@H]2O[C@H](C)C[C@H](N(C)C)[C@H]2O)[C@@](C)(OCC#CCc2ccc(-c3cccnc3)cc2)C[C@@H](C)C(=O)[C@H](C)[C@H]2NC(=O)O[C@@]21C | 0.125 µg/mL (≈ 0.155 µM) | 8 µg/mL (≈ 9.95 µM) | > 100 µg/mL | < 0.004 µg/mL | 0.02 µg/mL (≈ 0.0249 µM) | < 4 ng/mL | 0.125 µg/mL (≈ 0.155 µM) | 4 µg/mL (≈ 4.98 µM) | 0.02 µg/mL (≈ 0.0249 µM) | 0.125 µg/mL (≈ 0.155 µM)
5 | CC[C@H]1OC(=O)[C@H](C)C(=O)[C@H](C)[C@@H](O[C@@H]2O[C@H](C)C[C@H](N(C)C)[C@H]2O)[C@@](C)(OCC#CCc2ccccc2)C[C@@H](C)C(=O)[C@H](C)[C@H]2NC(=O)O[C@@]21C | 0.25 µg/mL (≈ 0.344 µM) | 128 µg/mL (≈ 176 µM) | > 100 µg/mL | 0.06 µg/mL (≈ 0.0825 µM) | 0.2 µg/mL (≈ 0.275 µM) | 30 ng/mL (≈ 0.0413 µM) | 16 µg/mL (≈ 22 µM) | 2 µg/mL (≈ 2.75 µM) | 0.2 µg/mL (≈ 0.275 µM) | 0.25 µg/mL (≈ 0.344 µM)
6 | CC[C@H]1OC(=O)[C@@](C)(F)C(=O)[C@H](C)[C@@H](O[C@@H]2O[C@H](C)C[C@H](N(C)C)[C@H]2O)[C@@](C)(OCC#CCc2ccc(-c3csnn3)cc2)C[C@@H](C)C(=O)[C@H](C)[C@H]2NC(=O)O[C@@]21C | 0.5 µg/mL (≈ 0.603 µM) | 4 µg/mL (≈ 4.83 µM) | > 100 µg/mL | 0.03 µg/mL (≈ 0.0362 µM) | 0.05 µg/mL (≈ 0.0603 µM) | 15 ng/mL (≈ 0.0181 µM) | 4 µg/mL (≈ 4.83 µM) | 4 µg/mL (≈ 4.83 µM) | 0.05 µg/mL (≈ 0.0603 µM) | 0.25 µg/mL (≈ 0.302 µM)
7 | CC[C@H]1OC(=O)[C@H](C)[C@@H](O[C@H]2C[C@@](C)(OC)[C@@H](O)[C@H](C)O2)[C@H](C)[C@@H](O[C@@H]2O[C@H](C)C[C@H](N(C)C)[C@H]2O)[C@](C)(O)C[C@@H](C)C(=O)[C@H](C)[C@@H](O)[C@]1(C)O [ERYTHROMYCIN] | 4 µg/mL (≈ 5.45 µM) | > 128 µg/mL | > 128 µg/mL | 0.015 µg/mL (≈ 0.0204 µM) | > 128 µg/mL | 15 ng/mL (≈ 0.0204 µM) | > 128 µg/mL | 4 µg/mL (≈ 5.45 µM) | 0.5 µg/mL (≈ 0.681 µM) | 8 µg/mL (≈ 10.9 µM)
8 | CC[C@H]1OC(=O)[C@H](C)C(=O)[C@H](C)[C@@H](O[C@@H]2O[C@H](C)C[C@H](N(C)C)[C@H]2O)[C@](C)(OC)C[C@@H](C)C(=O)[C@H](C)[C@H]2N(CCCCn3cnc(-c4cccnc4)c3)C(=O)O[C@]12C [TELITHROMYCIN] | 0.5 µg/mL (≈ 0.616 µM) | 8 µg/mL (≈ 9.85 µM) | > 100 µg/mL | 0.004 µg/mL (≈ 0.00493 µM) | 0.1 µg/mL (≈ 0.123 µM) | 4 ng/mL (≈ 0.00493 µM) | 8 µg/mL (≈ 9.85 µM) | 2 µg/mL (≈ 2.46 µM) | 0.1 µg/mL (≈ 0.123 µM) | 2 µg/mL (≈ 2.46 µM)
